This is an account of results in paper PMC6626684 (Biochemical and biophysical research communications, 2019).

The target in one assay is WT mTRPV1 (Mus musculus, UniProt Q704Y3). The experiment in a line: Live-cell calcium fluorescence imaging. It counts as cell-based.
In the next assay the target is mTRPV1 T551V (Mus musculus, UniProt Q704Y3, T551V). Put plainly: Live-cell calcium fluorescence imaging. It counts as cell-based. The note with it: for Hill slope factor: calcium imaging, T551V.
For another assay, the target named is mTRPV1 E571A (Mus musculus, UniProt Q704Y3, E571A). The experiment in a line: Live-cell calcium fluorescence imaging. It counts as cell-based.
mTRPV1 E571A, sequence (Q704Y3 whole entry E571A): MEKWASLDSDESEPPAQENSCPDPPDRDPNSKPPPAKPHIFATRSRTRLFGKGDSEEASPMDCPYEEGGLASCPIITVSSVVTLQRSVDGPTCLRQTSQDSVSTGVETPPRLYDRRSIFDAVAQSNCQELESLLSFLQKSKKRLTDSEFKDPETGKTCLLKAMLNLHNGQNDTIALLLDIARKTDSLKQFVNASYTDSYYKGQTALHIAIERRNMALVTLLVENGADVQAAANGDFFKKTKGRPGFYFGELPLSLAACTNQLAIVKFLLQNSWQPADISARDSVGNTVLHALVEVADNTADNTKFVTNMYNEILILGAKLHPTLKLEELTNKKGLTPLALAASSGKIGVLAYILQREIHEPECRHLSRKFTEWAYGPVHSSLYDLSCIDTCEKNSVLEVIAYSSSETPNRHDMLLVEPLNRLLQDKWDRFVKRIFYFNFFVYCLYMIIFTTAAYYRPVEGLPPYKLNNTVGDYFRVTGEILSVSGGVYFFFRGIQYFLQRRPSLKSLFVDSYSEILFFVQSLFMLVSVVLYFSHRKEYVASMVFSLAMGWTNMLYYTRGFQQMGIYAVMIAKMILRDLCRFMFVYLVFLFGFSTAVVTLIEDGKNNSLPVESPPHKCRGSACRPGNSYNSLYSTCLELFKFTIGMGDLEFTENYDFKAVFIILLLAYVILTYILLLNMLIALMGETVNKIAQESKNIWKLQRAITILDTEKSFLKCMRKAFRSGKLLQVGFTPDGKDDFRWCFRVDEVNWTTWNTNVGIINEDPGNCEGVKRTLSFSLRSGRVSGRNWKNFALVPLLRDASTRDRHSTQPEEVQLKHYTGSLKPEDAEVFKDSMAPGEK
For assay [1], the target named is T1, WT TRPV1 (Mus musculus, UniProt Q704Y3). Put plainly: Single-channel inside-out patch-clamp recording, WT channel. In kind it is cell-based. The conditions noted are these: for Hill slope factor: electrophysiology.
T1 sequence (Q704Y3 whole entry): as the sequence (Q704Y3 whole entry E571A) above, with A571E counted along it
Another assay addresses TRPV1 T551V (Mus musculus, UniProt Q704Y3, T551V). Put plainly: Single-channel inside-out patch-clamp recording, T551V mutant. In kind it is cell-based. The conditions noted are these: for Hill slope factor: electrophysiology; for Hill slope factor / open probability: T551V.
Another assay has as its target TRPV1 E571A (Mus musculus, UniProt Q704Y3, E571A). The experiment in a line: Single-channel inside-out patch-clamp recording, E571A mutant. The conditions noted are these: for Hill slope factor: electrophysiology, E571A. It counts as cell-based.
The target in a further assay is TRPV1 T671V (Mus musculus, UniProt Q704Y3, T671V). Put plainly: Single-channel inside-out patch-clamp recording, T671V mutant. It counts as cell-based.
TRPV1 T671V, sequence (Q704Y3 whole entry T671V): as the sequence (Q704Y3 whole entry E571A) above, with A571E, T671V counted along it
The target of assay [2] is T1, WT TRPV1. The note with it: mTRPV1; cited from earlier work.
Assay [3] deals with T2, TRPV1 T671S (Mus musculus, UniProt Q704Y3, T671S). The note with it: capsaicin stimulation; cited from earlier work.
T2 sequence (Q704Y3 whole entry T671S): as the sequence (Q704Y3 whole entry E571A) above, with A571E, T671S counted along it
For assay [4] the following is noted: psychophysical tests; cited from earlier work.
Assay [5] deals with non-transfected HEK293 cells. Put plainly: Calcium imaging control in non-transfected cells. In kind it is cell-based.
Assay [6] addresses T2, TRPV1 T671S. The experiment in a line: Single-channel inside-out patch-clamp recording, T671S mutant. In kind it is cell-based. The note with it: most piperine concentrations tested. In outline: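 HEK293 cells transiently transfected (Lipofectamine 2000) with eYFP-fused mouse TRPV1 mutant, used 1–2 days later. Inside-out patches held at 0 mV for 50 ms, stepped to +80 mV for 1 s. Symmetrical 130 mM NaCl, 0.2 mM EDTA, 3 mM HEPES pH 7.2, no Ca2+, 25°C. Filtered at 2.25 kHz, sampled at 10 kHz. Po from Gaussian fits to all-point histograms; patches with >2 channels discarded. Repeated-measures two-way ANOVA.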

Molecules are shown by their SMILES.

TRPV1 T551V, sequence (Q704Y3 whole entry T551V): as the sequence (Q704Y3 whole entry E571A) above, with T551V, A571E counted along it
mTRPV1 T551V, sequence (Q704Y3 whole entry T551V): as the sequence (Q704Y3 whole entry E571A) above, with T551V, A571E counted along it
WT mTRPV1, sequence (Q704Y3 whole entry): as the sequence (Q704Y3 whole entry E571A) above, with A571E counted along it
TRPV1 E571A, sequence (Q704Y3 whole entry E571A): as the sequence (Q704Y3 whole entry E571A) above

Turning to `COc1cc(CNC(=O)CCCC/C=C/C(C)C)ccc1O` [capsaicin], the EC50 at WT mTRPV1 was 0.1 ± 0.002 µM; on mTRPV1 T551V, 1 ± 0.02 µM; at mTRPV1 E571A, 1 ± 0.04 µM; at TRPV1 T551V, 1.4 ± 0.03 µM; on TRPV1 E571A, 1.3 ± 0.03 µM. For the same molecule, the Hill slope factor is 1.9 on WT mTRPV1 (calcium imaging, WT); 3.3 on mTRPV1 T551V; 3.0 on mTRPV1 E571A (calcium imaging, E571A); 1.9 on WT TRPV1 [1] (WT); 3.3 at TRPV1 T551V; 3.0 at TRPV1 E571A. At TRPV1 T671V (capsaicin (10 μM)), the “currents from the same patches” value was “robust currents”. Moreover, the maximum open probability result on WT TRPV1 [2] is “above 90%”. In addition, the “channel activity of T671S when stimulated” value on TRPV1 T671S [3] is recorded as “wildtype-like activities”. Moreover, the relative pungency-taste threshold in [4] is 0.6 µM.

As for `O=C(/C=C/C=C/c1ccc2c(c1)OCO2)N1CCCCC1` [piperine, Piperine], the EC50 at WT mTRPV1 is 3.3 ± 0.7 µM; on mTRPV1 T551V, 5.1 ± 0.7 µM; at mTRPV1 E571A, 3.5 ± 0.5 µM; at WT TRPV1 [1] it was 252 ± 38.1 µM; at TRPV1 T551V, 93.5 ± 15.1 µM; on TRPV1 E571A, 277 ± 36.5 µM. Further, the “fluorescence intensity of the cells at 30 μM” value at WT mTRPV1 (30 μM piperine, WT, consistent with channel desensitization) was “decreased”. In addition, the Hill slope factor on WT mTRPV1 (calcium imaging, WT) amounted to 2.2; on mTRPV1 T551V it was 1.3; at mTRPV1 E571A (calcium imaging, E571A) it was 2.2; at WT TRPV1 [1] (WT), 2.2; on TRPV1 T551V it was 0.9; at TRPV1 E571A it was 0.7. Also, the efficacy on WT mTRPV1 (calcium imaging, WT, normalized to 10 μM capsaicin response) is 82.7 ± 5.7%; on mTRPV1 E571A (calcium imaging, E571A, normalized to 10 μM capsaicin response), 77.1 ± 7.3%. For the same molecule, the “fluorescence signal at 30 μM” value on mTRPV1 T551V (30 μM piperine, T551V expressing cells) is reported as “decreased substantially”; on mTRPV1 E571A (30 μM piperine, E571A expressing cells), “decreased substantially”. In addition, the “non-specific effects in untransfected cells” value in assay [5] is given as “no detectable non-specific effects”. Further, the “open probability (Po)” value on WT TRPV1 [1] (30 μM piperine, WT) is 10%. Moreover, the “maximal Po predicted by extrapolation” value at WT TRPV1 [1] (WT, extrapolation of Hill fit) is on record as “about 36%”. Moreover, the open probability at TRPV1 T551V (10 μM piperine) was 12.3 ± 2.2%; at TRPV1 T551V (30 μM piperine) it was 25.8 ± 5.1%. Besides, the Emax on TRPV1 E571A (read-out: maximum activation open probability (estimated)) was 22%. Also, the “open probability compared with wildtype channels” value at TRPV1 T671S [6] is “significantly lower”. Moreover, the channel activity result on TRPV1 T671V (30 μM piperine) was “no channel activity”. Besides, the “perceived pungency level, times lower than capsaicin” value in assay [4] is recorded as 10-to-100 times. Moreover, the relative pungency-taste threshold in assay [4] was 10.5 µM.

Turning to `Oc1cc2c(cc1O)CN(C(=S)NCCc1ccc(Cl)cc1)CCC2` [CZP, capsazepine], on WT mTRPV1 (10 μM CZP with 10 μM piperine, calcium imaging), the “inhibition of fluorescence intensity increase induced by 10 μM piperine” value is “almost completely inhibited”.
